Assay results reported in ChEMBL document CHEMBL4118027, “Preussilides A-F, Bicyclic Polyketides from the Endophytic Fungus Preussia similis with Antiproliferative Activity” (J Nat Prod, 2017).
In brackets after ≈: the same amount, converted by molar mass. Activity calls are given as the source filed them. The calls are words filed in the database; no cut-off is given here.

Assays:
Mucor plumbeus = test: Antifungal activity against Mucor plumbeus MUCL 49355 by serial dilution method; assay type: functional
Staphylococcus aureus = test: Antibacterial activity against Staphylococcus aureus DSM 346 by serial dilution method; assay type: functional, organism-based
Candida albicans = test: Antifungal activity against Candida albicans DSM 1665 by serial dilution method; assay type: functional, organism-based
[1] = tested on: Schizosaccharomyces pombe; test: Antifungal activity against Schizosaccharomyces pombe DSM 70572 by serial dilution method; assay type: functional, organism-based
Yamadazyma tenuis = test: Antifungal activity against Candida tenuis MUCL 29892 by serial dilution method; assay type: functional, organism-based
U2OS [2] = test: Induction of morphological changes in human U2OS cells assessed as aberrantly sized cells with abnormal small nuclei formation at 0.25 to 5 ug/ml after 24 hrs by DAPI staining based immunofluorescence microscopic method; assay type: functional, cell-based
How it was run: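 U2OS in DMEM (4.5 g/L glucose, 10% FBS), 37 °C, 7% CO2, seeded 3 × 10^4/well on fibronectin-coated coverslips and adhered 16 h. Treated 24 h at 0.25, 0.5, 2.5, 5 or 10 μg/mL (diluted from 1 mg/mL DMSO stock), DMSO control. Fixed in 4% PFA/PBS 20 min; anti-α-tubulin (DM1A), phalloidin-Alexa 488 and DNA stain; immunofluorescence imaging.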

U2OS [3] = test: Induction of nuclear fragmentation in human U2OS cells at 0.25 to 5 ug/ml after 24 hrs by DAPI staining based immunofluorescence microscopic method; assay type: functional, cell-based
U2OS [4] = test: Cell cycle arrest in human U2OS cells assessed as small cells with reduced nuclear size at 10 ug/ml after 18 hrs by propidium iodide staining based flow cytometry (reference value: 0.19%); assay type: functional; design: scale not given: the % may be the effect or the level left
How it was run: (§1)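 U2OS were seeded at 7 × 10^5/well in six-well plates and exposed to 5 or 10 μg/mL for 18 h after spreading, with untreated and DMSO mock controls. Cells were trypsinized, fixed in 2% PFA/PBS, then in ice-cold methanol 30 min. Staining: anti-tubulin/anti-lamin antibodies plus RNase A and propidium iodide. Flow cytometry assigned G1, S, G2-M and sub-G1 by DNA content.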

U2OS [5] = test: Cell cycle arrest in human U2OS cells assessed as accumulation at sub-G1 phase at 5 ug/ml after 18 hrs by propidium iodide staining based flow cytometry (reference value: 0.19%); assay type: functional; how it was run: as §1
U2OS [6] = test: Cell cycle arrest in human U2OS cells assessed as accumulation at S phase at 10 ug/ml after 18 hrs by propidium iodide staining based flow cytometry (reference value: 19%); assay type: functional; how it was run: as §1
U2OS [7] = test: Cell cycle arrest in human U2OS cells assessed as accumulation at G2/M phase at 10 ug/ml after 18 hrs by propidium iodide staining based flow cytometry (reference value: 24.3%); assay type: functional; how it was run: as §1
U2OS [8] = test: Induction of morphological changes in human U2OS cells at 0.25 to 5 ug/ml after 24 hrs by DAPI staining based immunofluorescence microscopic method

Structure (SMILES): CC(=O)CC1=C(C)C=C2C[C@@H](C)C(=O)[C@@H](C)[C@@H]2[C@H]1/C=C(C)/C=C(C)/C=C/C(=O)O
- MIC (Mucor plumbeus): 37.5 µg/mL (≈ 94.6 µM)
- Activity (Staphylococcus aureus): inactive
- Activity (Candida albicans): inactive
- Activity [1]: inactive
- Activity (Yamadazyma tenuis): inactive
- Activity (U2OS [2]): Active
- Activity (U2OS [3]): Active
- Activity (U2OS [4]): 25.5%
- Activity (U2OS [5]): 1.14%
- Activity (U2OS [6]): 9.62%
- Activity (U2OS [7]): 10.8%
- Activity (U2OS [8]): Active
